{"source": "the EternaBench riboswitch data", "key": {"MS2 coat protein [1]": {"test_system": "MS2 coat protein", "assay": "apparent Kd, MS2 coat protein; higher = weaker binding; RNA-MaP array; tryptophan 2.4 mM where present", "procedure,_shortened": "(§1)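 Binding was read on Illumina sequencing-chip clusters where stalled E. coli RNA polymerase had transcribed each design. A titration of SNAP-549-labelled MS2 coat protein began at 0.7 or 1.5 nM and doubled to 3 µM, once without ligand and once with constant ligand, in 100 mM Tris-HCl pH 7.5, 80 mM KCl, 4 mM MgCl2, BSA, DTT, yeast tRNA and Tween-20. The apparent Kd is the median of filtered per-cluster binding-curve fits, based on green signal normalised to red-channel RNA signal and control-cluster median Fmax.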"}, "MS2 coat protein [2]": {"test_system": "MS2 coat protein", "assay": "apparent Kd, MS2 coat protein; higher = weaker binding; RNA-MaP array; theophylline 2 mM where present", "procedure,_shortened": "as §1"}, "[3]": {"conditions": "designed as: OFF switch for tryptophan, no ligand"}, "[4]": {"conditions": "ligand present: tryptophan, designed as: OFF switch for tryptophan"}, "[5]": {"conditions": "designed as: ON switch for tryptophan, no ligand"}, "[6]": {"conditions": "ligand present: tryptophan, designed as: ON switch for tryptophan"}, "[7]": {"conditions": "designed as: ON switch for theophylline, no ligand"}, "[8]": {"conditions": "ligand present: theophylline, designed as: ON switch for theophylline"}, "[9]": {"conditions": "designed as: OFF switch for theophylline, no ligand"}, "[10]": {"conditions": "ligand present: theophylline, designed as: OFF switch for theophylline"}}}
{"sequence": "AAAACAUGAGGAUCACCACAUGACAUGAGGCGAGGACCGGUACGGCCGCCACUCGACAUACAUGAGGAUCACCCAUGUUUGUUGU", "values": [{"measurement": "apparent Kd", "setting": "MS2 coat protein [1]; [3]", "result": 217, "unit": "nM"}, {"measurement": "apparent Kd", "setting": "MS2 coat protein [1]; [4]", "result": 269, "unit": "nM"}]}
{"sequence": "AACUACUCGAGGUGAUCCUACGAGUGGCAACGAGGACCGGUACGGCCGCCACUCGAAUAAACAUGAGGAUCACCCAUGUACAAAU", "values": [{"measurement": "apparent Kd", "setting": "MS2 coat protein [1]; [5]", "result": 81, "unit": "nM"}, {"measurement": "apparent Kd", "setting": "MS2 coat protein [1]; [6]", "result": 83.7, "unit": "nM"}]}
{"sequence": "AAGGCACGAGACAUGAGGAUCACCCAUGUUCGAGGACCGGUACGGCCGCCACUCGGUGGACUCAUGGUAAAGCCGGUGAGCCAAA", "values": [{"measurement": "apparent Kd", "setting": "MS2 coat protein [1]; [5]", "result": 19.4, "unit": "nM"}, {"measurement": "apparent Kd", "setting": "MS2 coat protein [1]; [6]", "result": 37.2, "unit": "nM"}]}
{"sequence": "AAUAACAUGAGGAUCACCCAUGUAAGUAAACGAGGACCGGUACGGCCGCCACUCGAAUAAAUAAAGUACCGGUAAGAUCCAUAGA", "values": [{"measurement": "apparent Kd", "setting": "MS2 coat protein [1]; [5]", "result": 21.3, "unit": "nM"}, {"measurement": "apparent Kd", "setting": "MS2 coat protein [1]; [6]", "result": 23.9, "unit": "nM"}]}
{"sequence": "AAUAAUAGGUGAUCCUAACGAGUGGCAUAACGAGGACCGGUACGGCCGCCACUCGAACAUGAGGAUCACCCAUGUAGUCACUCGA", "values": [{"measurement": "apparent Kd", "setting": "MS2 coat protein [1]; [5]", "result": 189, "unit": "nM"}, {"measurement": "apparent Kd", "setting": "MS2 coat protein [1]; [6]", "result": 362, "unit": "nM"}]}
{"sequence": "AAUGGCCGUACCGGAAGGGUGAUCCUCAAACGAGGACCGGUACGGCCGCCACUCGAUAACAUGAGGAUCACCCAUGUAAUAAUAA", "values": [{"measurement": "apparent Kd", "setting": "MS2 coat protein [1]; [3]", "result": 331, "unit": "nM"}, {"measurement": "apparent Kd", "setting": "MS2 coat protein [1]; [4]", "result": 389, "unit": "nM"}]}
{"sequence": "AAUGGUCGUACUGGAAUGGUGAUCCUCAAACGAGGACCGGUACGGCCGCCACUCGAUAACAUGAGGAUCACCCAUGUAAUAAUAA", "values": [{"measurement": "apparent Kd", "setting": "MS2 coat protein [1]; [3]", "result": 40.7, "unit": "nM"}, {"measurement": "apparent Kd", "setting": "MS2 coat protein [1]; [4]", "result": 20.8, "unit": "nM"}]}
{"sequence": "ACAUGACAACAUGAGGAUCACCCAUGUCAUCGAGGACCGGUACGGCCGCCACUCGGUCAAUAUGAUACUUGUCAUGAACAUGAGG", "values": [{"measurement": "apparent Kd", "setting": "MS2 coat protein [1]; [3]", "result": 18.7, "unit": "nM"}, {"measurement": "apparent Kd", "setting": "MS2 coat protein [1]; [4]", "result": 23.5, "unit": "nM"}]}
{"sequence": "ACAUGUUGGUGGUAUCUACGAAGGCGGAAACGAGGACCGGUACGGCCGCCACUCGGCGACAUGAGGAUCACCCAUGUGGUUAAGA", "values": [{"measurement": "apparent Kd", "setting": "MS2 coat protein [1]; [3]", "result": 72, "unit": "nM"}, {"measurement": "apparent Kd", "setting": "MS2 coat protein [1]; [4]", "result": 46.4, "unit": "nM"}]}
{"sequence": "ACAUUGCGCUCGGCCGCCACUGGCUUAUGAUUAUAAGCAUUAAUGAACAUGAGGAUCACCCAUGUCAGGACCGGGAGCGAACCAU", "values": [{"measurement": "apparent Kd", "setting": "MS2 coat protein [1]; [5]", "result": 14, "unit": "nM"}, {"measurement": "apparent Kd", "setting": "MS2 coat protein [1]; [6]", "result": 16.6, "unit": "nM"}]}
{"sequence": "AGACCCUUCACGGCCGCCACUCAUUUUAAGUAGAGAGAGUACAUGAGGAUCACCCAUGUGAGAGAGAGGACCGGGUGAGAUAUUA", "values": [{"measurement": "apparent Kd", "setting": "MS2 coat protein [1]; [5]", "result": 17.5, "unit": "nM"}, {"measurement": "apparent Kd", "setting": "MS2 coat protein [1]; [6]", "result": 19.6, "unit": "nM"}]}
{"sequence": "AGAUGAGUCACGGCCGCCACUCUUAUCAGGAUCACCCAUGGUUAACAUGAGGAUCACCCAUGUCUGAGGACCGGGUGAUGAGCAU", "values": [{"measurement": "apparent Kd", "setting": "MS2 coat protein [1]; [3]", "result": 21.6, "unit": "nM"}, {"measurement": "apparent Kd", "setting": "MS2 coat protein [1]; [4]", "result": 23.9, "unit": "nM"}]}
{"sequence": "AGAUGAGUCACGGCCGCCACUCUUCACAGGUUCACCCUUGGUUAACAUGAGGAUCACCCAUGUGGGAGGACCGGGUGAUGAGCAU", "values": [{"measurement": "apparent Kd", "setting": "MS2 coat protein [1]; [3]", "result": 13.7, "unit": "nM"}, {"measurement": "apparent Kd", "setting": "MS2 coat protein [1]; [4]", "result": 33.4, "unit": "nM"}]}
{"sequence": "AGAUUCGACACGGCCGCCACUCGAGACGGAUUUCCGAGUGUCGAACAUGAGGAUCACCCAUGUCCGAGGACCGGGUGUUGAGUCU", "values": [{"measurement": "apparent Kd", "setting": "MS2 coat protein [1]; [3]", "result": 32.2, "unit": "nM"}, {"measurement": "apparent Kd", "setting": "MS2 coat protein [1]; [4]", "result": 401, "unit": "nM"}]}
{"sequence": "AGAUUCGACACGGCCGCCACUCGUGGAGGAUUUCCGAGUGUCGAACAUGAGGAUCACCCAUGUACGAGGACCGGGUGUUGAGUCU", "values": [{"measurement": "apparent Kd", "setting": "MS2 coat protein [1]; [3]", "result": 28.4, "unit": "nM"}, {"measurement": "apparent Kd", "setting": "MS2 coat protein [1]; [4]", "result": 234, "unit": "nM"}]}
{"sequence": "AGAUUCGACACGGCCGCCACUCUACACGGAUUUCCGAGUGUCGAACAUGAGGAUCACCCAUGUGGGAGGACCGGGUGUUGAGUCU", "values": [{"measurement": "apparent Kd", "setting": "MS2 coat protein [1]; [3]", "result": 437, "unit": "nM"}, {"measurement": "apparent Kd", "setting": "MS2 coat protein [1]; [4]", "result": 1030, "unit": "nM"}]}
{"sequence": "AGCACUGUGACGGCCGCCACUACAUAAAUAGGGUGGUCAGGUUCAUUACAUGAGGAUCACCCAUGUAGGACCGGGUCUCAGUGCA", "values": [{"measurement": "apparent Kd", "setting": "MS2 coat protein [1]; [3]", "result": 9.99, "unit": "nM"}, {"measurement": "apparent Kd", "setting": "MS2 coat protein [1]; [4]", "result": 9.55, "unit": "nM"}]}
{"sequence": "AGCGUGCAUCGGAAAACGAUGUACGCAAAUCGAGGACCGGUACGGCCGCCACUCGUCCUCAACAUGAGGAUCACCCAUGUAAUAA", "values": [{"measurement": "apparent Kd", "setting": "MS2 coat protein [1]; [3]", "result": 19.1, "unit": "nM"}, {"measurement": "apparent Kd", "setting": "MS2 coat protein [1]; [4]", "result": 34.7, "unit": "nM"}]}
{"sequence": "AUCCUCAAGAAUGAUACCAGACCAAACAUGAGGAUCACCCAUGUAUCAGGCAAUUGUUACGUCCCUUGGCAGCAUGUAAGCCGAC", "values": [{"measurement": "apparent Kd", "setting": "MS2 coat protein [2]; [7]", "result": 54.9, "unit": "nM"}, {"measurement": "apparent Kd", "setting": "MS2 coat protein [2]; [8]", "result": 60.2, "unit": "nM"}]}
{"sequence": "AUGUUUGUGUGAGAUACCAGUGAGGCCACAUGAGGAUCACCCAUGUCCCUCACUCCGGCCCACCCUUGGCAGCUCUUAUAGAAAA", "values": [{"measurement": "apparent Kd", "setting": "MS2 coat protein [2]; [9]", "result": 10, "unit": "nM"}, {"measurement": "apparent Kd", "setting": "MS2 coat protein [2]; [10]", "result": 59.6, "unit": "nM"}]}
{"sequence": "AUGUUUGUGUGAGAUACCAGUGAGGCCACAUGAGGAUCACCCAUGUCCCUCACUCCGGCCCACCCUUGGCAGCUCUUAUAGUAAA", "values": [{"measurement": "apparent Kd", "setting": "MS2 coat protein [2]; [9]", "result": 9.5, "unit": "nM"}, {"measurement": "apparent Kd", "setting": "MS2 coat protein [2]; [10]", "result": 39.4, "unit": "nM"}]}
{"sequence": "CACUUCAUGUGAGAUACCAGUGCCUUACAUGAGGAUCACCCAUGUCGUAAUGUGGAGAAGCACCCUUGGCAGCUCGCUUCGAGUG", "values": [{"measurement": "apparent Kd", "setting": "MS2 coat protein [2]; [7]", "result": 83.9, "unit": "nM"}, {"measurement": "apparent Kd", "setting": "MS2 coat protein [2]; [8]", "result": 71.7, "unit": "nM"}]}
{"sequence": "CAUACUUUAUCCUAUGAGCCUAUUUGUGAUACCAGCAUCUAAAUUUGCCCUUGGCAGCACUUACAUGAGGAUCACCCAUGUUUUA", "values": [{"measurement": "apparent Kd", "setting": "MS2 coat protein [2]; [7]", "result": 26.8, "unit": "nM"}, {"measurement": "apparent Kd", "setting": "MS2 coat protein [2]; [8]", "result": 40.7, "unit": "nM"}]}
{"sequence": "CAUUAUGUAACUGAUACCAGUGUACUGACAUGAGGAUCACCCAUGUUGGGUUUUGUUGUACACCCUUGGCAGCAGAAUCAUAAUG", "values": [{"measurement": "apparent Kd", "setting": "MS2 coat protein [2]; [9]", "result": 63.5, "unit": "nM"}]}
{"sequence": "CCAUACGUAACUGAUACCAGUGUACUGACAUGAGGAUCACCCAUGUUGGGUUUUGUUGUACACCCUUGGCAGCAGAAUCGUAUGG", "values": [{"measurement": "apparent Kd", "setting": "MS2 coat protein [2]; [9]", "result": 69, "unit": "nM"}, {"measurement": "apparent Kd", "setting": "MS2 coat protein [2]; [10]", "result": 101, "unit": "nM"}]}
{"sequence": "CCUGCGUUUCUUUUCUUUCGCAGGAAUGAUACCAGUAGGGAAACCUACCCUUGGCAGCAUGGGACAUGAGGAUCACCCAUGUAAU", "values": [{"measurement": "apparent Kd", "setting": "MS2 coat protein [2]; [7]", "result": 439, "unit": "nM"}, {"measurement": "apparent Kd", "setting": "MS2 coat protein [2]; [8]", "result": 89.3, "unit": "nM"}]}
